Results reported in ChEMBL document CHEMBL1255444, “In vitro antibacterial activities of JNJ-Q2, a new broad-spectrum fluoroquinolone” (Antimicrob Agents Chemother, 2010).
In brackets after ≈: the same amount, converted by molar mass. Activity calls are given as the source filed them. The rule behind the calls is not given here.

Tests used:
Streptococcus pneumoniae [1] = assay: Antibacterial activity against Streptococcus pneumoniae isolate OC6610 by broth microdilution method; type: functional
Procedure, shortened: (§1)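 CLSI M07-A7 broth microdilution MIC. Medium was cation-adjusted Mueller-Hinton broth. For S. pneumoniae it was Mueller-Hinton supplemented with 5% lysed horse blood. CLSI quality-control strains were included as appropriate.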

Streptococcus pneumoniae [2] = assay: Antibacterial activity against Streptococcus pneumoniae isolate OC6790 assessed as log reduction in bacterial growth at 4 times MIC measured at 24 hrs by time-kill assay; type: functional
Procedure, shortened: (§2)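 Drug was diluted from 50× stocks made in water or acidified water. Samples were taken at 6 and 24 h and serially diluted onto TSA-5% sheep blood plates. Plates were incubated 20–24 h at 37°C in 5% CO2 before counting CFU. Log10 titer change is given relative to the starting inoculum.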

Streptococcus pneumoniae [3] = assay: Antibacterial activity against Streptococcus pneumoniae isolate OC6610 assessed as log reduction in bacterial growth at 4 times MIC measured at 24 hrs by time-kill assay; type: functional; procedure, shortened: as §2
Providencia stuartii [4] = assay: Ratio of Levofloxacin MIC90 to compound MIC90 for Providencia stuartii; type: functional
[5] = Distribution coefficient, log D of the compound; type: physicochemical; conditions: octanol/water
Providencia stuartii [6] = assay: Antibacterial activity against Providencia stuartii by broth microdilution method; type: functional
Procedure, shortened: (§3)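 MICs by CLSI M07-A7 broth microdilution in cation-adjusted Mueller-Hinton medium. For S. pneumoniae the medium was supplemented with 5% lysed horse blood. CLSI quality control strains were run alongside as appropriate.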

Klebsiella aerogenes = assay: Antibacterial activity against Enterobacter aerogenes by broth microdilution method; type: functional; procedure, shortened: as §3
Streptococcus pneumoniae [7] = assay: Antibacterial activity against Streptococcus pneumoniae isolate OC6790 by broth microdilution method; type: functional; procedure, shortened: as §1
Staphylococcus aureus [8] = assay: Antibacterial activity against methicillin-resistant Staphylococcus aureus isolate OC11150 harboring gyrA S84L and parC S80Y mutant gene by agar dilution method; type: functional
Procedure, shortened: (§4)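 MICs for the resistance-selection studies were determined by CLSI agar dilution on Mueller-Hinton medium. For S. pneumoniae the medium was supplemented with 5% lysed horse blood. For MRSA fluctuation-assay strains an arithmetic agar dilution scheme was used for a more precise MIC.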

Streptococcus pneumoniae [9] = assay: Antibacterial activity against Streptococcus pneumoniae isolate OC6610 assessed as log reduction in bacterial growth at 2 times MIC measured at 6 hrs by time-kill assay; type: functional; procedure, shortened: as §2
Staphylococcus aureus [10] = assay: Antibacterial activity against methicillin-resistant Staphylococcus aureus isolate OC11696 assessed as log reduction in bacterial growth at 2 times MIC measured at 24 hrs by time-kill assay; type: functional
Procedure, shortened: (§5)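 Overnight MRSA cultures were diluted into fresh cation-adjusted Mueller-Hinton broth to about 5 × 10^6 CFU/ml. […] Samples were plated serially diluted on trypticase soy agar, and CFU were counted after 20-24 h at 37°C. Value is the log10 decrease at 24 h from the starting inoculum; detection limit 100 CFU.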

Streptococcus pneumoniae [11] = assay: Antibacterial activity against Streptococcus pneumoniae isolate OC7368 assessed as log reduction in bacterial growth at 4 times MIC measured at 6 hrs by time-kill assay; type: functional; procedure, shortened: as §2
[12] = Aqueous solubility of the compound; type: physicochemical
Streptococcus pyogenes = assay: Antibacterial activity against Streptococcus pyogenes by broth microdilution method; type: functional; procedure, shortened: as §3
Streptococcus pneumoniae [13] = assay: Antibacterial activity against Streptococcus pneumoniae isolate OC5462 by broth microdilution method; type: functional; procedure, shortened: as §1
Streptococcus pneumoniae [14] = assay: Antibacterial activity against Streptococcus pneumoniae isolate OC6610 assessed as log reduction in bacterial growth at 2 times MIC measured at 24 hrs by time-kill assay; type: functional; procedure, shortened: as §2
Staphylococcus aureus [15] = assay: Antibacterial activity against methicillin-resistant Staphylococcus aureus isolate OC8530 harboring gyrA S84L and parC I143V mutant gene assessed as log reduction in bacterial growth at 4 times MIC measured at 24 hrs by time-kill assay; type: functional
Procedure, shortened: (§6)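 Time-kill in cation-adjusted Mueller-Hinton broth. […] Samples were taken up to 24 h, serially diluted onto TSA and counted after 20–24 h at 37°C. Result is log10 decrease at 24 h from the starting inoculum; detection limit 100 CFU.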

[16] = Plasma protein binding in rat infected with gram-positive bacteria; type: ADME, cell-free; conditions: read-out: PPB (converted)
Streptococcus pneumoniae [17] = assay: Antibacterial activity against Streptococcus pneumoniae isolate OC5462 assessed as log reduction in bacterial growth at 2 times MIC measured at 24 hrs by time-kill assay; type: functional; procedure, shortened: as §2
Streptococcus pneumoniae [18] = assay: Antibacterial activity against Streptococcus pneumoniae isolate OC5462 assessed as log reduction in bacterial growth at 2 times MIC measured at 6 hrs by time-kill assay; type: functional; procedure, shortened: as §2
Streptococcus pneumoniae [19] = assay: Antibacterial activity against erythromycin-resistant Streptococcus pneumoniae by broth microdilution method; type: functional, organism-based; procedure, shortened: as §1
Streptococcus pneumoniae [20] = assay: Antibacterial activity against Streptococcus pneumoniae isolate OC6790 assessed as log reduction in bacterial growth at 2 times MIC measured at 6 hrs by time-kill assay; type: functional; procedure, shortened: as §2
Staphylococcus aureus [21] = assay: Antibacterial activity against methicillin-resistant Staphylococcus aureus isolate OC2838 by broth microdilution method; type: functional; procedure, shortened: as §1
Moraxella catarrhalis = assay: Antibacterial activity against Moraxella catarrhalis by broth microdilution method; type: functional; procedure, shortened: as §3
Escherichia coli = assay: Antibacterial activity against ciprofloxacin-susceptible, -intermediate Escherichia coli by broth microdilution method; type: functional
Staphylococcus aureus [22] = assay: Antibacterial activity against methicillin-susceptible Staphylococcus aureus by broth microdilution method; type: functional
Staphylococcus aureus [23] = assay: Antibacterial activity against methicillin-resistant Staphylococcus aureus isolate OC4222 harboring gyrA S84L and parC S80F mutant gene by broth microdilution method; type: functional; procedure, shortened: as §1
Staphylococcus aureus [24] = assay: Antibacterial activity against methicillin-resistant Staphylococcus aureus isolate OC11223 assessed as log reduction in bacterial growth at 2 times MIC measured at 24 hrs by time-kill assay; type: functional; procedure, shortened: as §5
Streptococcus pneumoniae [25] = assay: Antibacterial activity against Streptococcus pneumoniae isolate OC6608 by broth microdilution method; type: functional; procedure, shortened: as §1
Streptococcus pneumoniae [26] = assay: Antibacterial activity against Streptococcus pneumoniae isolate OC7348 by broth microdilution method; type: functional; procedure, shortened: as §1
Streptococcus pneumoniae [27] = assay: Ratio of Levofloxacin MIC90 to compound MIC90 for ciprofloxacin-resistant Streptococcus pneumoniae; type: functional
Staphylococcus aureus [28] = assay: Antibacterial activity against methicillin-resistant Staphylococcus aureus isolate OC8525 harboring wild type quinolone resistance-determining region assessed as log reduction in bacterial growth at 4 times MIC measured at 24 hrs by time-kill assay; type: functional; procedure, shortened: as §6
Staphylococcus aureus [29] = assay: Antibacterial activity against methicillin-resistant Staphylococcus aureus isolate OC11521 harboring gyrA S84L/S85P, parC E84G mutant gene by broth microdilution method; type: functional; procedure, shortened: as §1
Streptococcus pneumoniae [30] = assay: Antibacterial activity against Streptococcus pneumoniae isolate OC7348 assessed as log reduction in bacterial growth at 2 times MIC measured at 6 hrs by time-kill assay; type: functional; procedure, shortened: as §2
Pseudomonas aeruginosa = assay: Antibacterial activity against Pseudomonas aeruginosa ATCC 27853 by broth microdilution method; type: functional; procedure, shortened: as §3
Staphylococcus aureus [31] = assay: Antibacterial activity against methicillin-resistant Staphylococcus aureus isolate OC17042 harboring gyrA S84L/G106D, parC S80F and parE D732N mutant gene assessed as log reduction in bacterial growth at 4 times MIC measured at 24 hrs by time-kill assay; type: functional; procedure, shortened: as §5
Streptococcus pneumoniae [32] = assay: Antibacterial activity against Streptococcus pneumoniae isolate OC7368 by broth microdilution method; type: functional; procedure, shortened: as §1
Streptococcus pneumoniae [33] = assay: Antibacterial activity against Streptococcus pneumoniae R6 by agar dilution method; type: functional; procedure, shortened: as §4

COc1c(N2CCC/C(=C(\F)CN)C2)c(F)cc2c(=O)c(C(=O)O)cn(C3CC3)c12 [ACORAFLOXACIN]
MIC (Streptococcus pneumoniae [1]): 0.5 µg/mL (≈ 1.19 µM)
deltalog10CFU/ml (Streptococcus pneumoniae [2]): 6.8
deltalog10CFU/ml (Streptococcus pneumoniae [3]): 6.9
Ratio (Providencia stuartii [4]): 16
logD [5]: 0.37
MIC50 (Providencia stuartii [6]): 2 µg/mL (≈ 4.77 µM)
MIC90 (Providencia stuartii [6]): 4 µg/mL (≈ 9.54 µM)
MIC50 (Klebsiella aerogenes): 0.12 µg/mL (≈ 0.286 µM)
MIC90 (Klebsiella aerogenes): 0.25 µg/mL (≈ 0.596 µM)
MIC (Streptococcus pneumoniae [7]): 0.12 µg/mL (≈ 0.286 µM)
MIC (Staphylococcus aureus [8]): 0.12 µg/mL (≈ 0.286 µM)
deltalog10CFU/ml (Streptococcus pneumoniae [9]): 3.4
deltalog10CFU/ml (Staphylococcus aureus [10]): 6.5
deltalog10CFU/ml (Streptococcus pneumoniae [11]): 3.7
solubility [12]: 4520 µg/mL (≈ 10800 µM)
MIC (Streptococcus pyogenes): 0.008 µg/mL (≈ 0.0191 µM)
MIC50 (Streptococcus pyogenes): 0.008 µg/mL (≈ 0.0191 µM)
MIC90 (Streptococcus pyogenes): 0.015 µg/mL (≈ 0.0358 µM)
MIC (Streptococcus pneumoniae [13]): 0.06 µg/mL (≈ 0.143 µM)
deltalog10CFU/ml (Streptococcus pneumoniae [14]): 5
deltalog10CFU/ml (Staphylococcus aureus [15]): 6.3
fraction unbound [16]: 0.44
deltalog10CFU/ml (Streptococcus pneumoniae [17]): 3.3
deltalog10CFU/ml (Streptococcus pneumoniae [18]): 3.2
Activity (Streptococcus pneumoniae [19]): Active
deltalog10CFU/ml (Streptococcus pneumoniae [20]): 3.6
MIC (Staphylococcus aureus [21]): 0.25 µg/mL (≈ 0.596 µM)
MIC (Moraxella catarrhalis): ≤ 0.015 µg/mL
MIC50 (Moraxella catarrhalis): ≤ 0.015 µg/mL
MIC90 (Moraxella catarrhalis): ≤ 0.015 µg/mL
MIC50 (Escherichia coli): 0.06 µg/mL (≈ 0.143 µM)
MIC90 (Escherichia coli): 0.25 µg/mL (≈ 0.596 µM)
MIC50 (Staphylococcus aureus [22]): 0.015 µg/mL (≈ 0.0358 µM)
MIC90 (Staphylococcus aureus [22]): 0.015 µg/mL (≈ 0.0358 µM)
MIC (Staphylococcus aureus [23]): 0.5 µg/mL (≈ 1.19 µM)
deltalog10CFU/ml (Staphylococcus aureus [24]): 2.5
MIC (Streptococcus pneumoniae [25]): 0.06 µg/mL (≈ 0.143 µM)
MIC (Streptococcus pneumoniae [26]): 0.12 µg/mL (≈ 0.286 µM)
Ratio (Streptococcus pneumoniae [27]): 9
deltalog10CFU/ml (Staphylococcus aureus [28]): 5
MIC (Staphylococcus aureus [29]): 1 µg/mL (≈ 2.38 µM)
deltalog10CFU/ml (Streptococcus pneumoniae [30]): 3.8
MIC50 (Pseudomonas aeruginosa): 1 µg/mL (≈ 2.38 µM)
MIC90 (Pseudomonas aeruginosa): 2 µg/mL (≈ 4.77 µM)
deltalog10CFU/ml (Staphylococcus aureus [31]): 3.5
MIC (Streptococcus pneumoniae [32]): 0.12 µg/mL (≈ 0.286 µM)
MIC (Streptococcus pneumoniae [33]): 0.015 µg/mL (≈ 0.0358 µM)
